# Screens deposited in PubChem BioAssay by several laboratories.
# Sampled rows, rich in hits. Any-hit rate of the full collection: about 3.4%.
# ROMK primary = ROMK potassium channel modulators, primary screen, cell-based, thallium flux, MLSMR library. B-score at 10 µM. ATP-sensitive inward rectifier potassium channel 1 (Homo sapiens), P48048. Tet-inducible ROMK, thallium flux fluorescence; actives lie on both sides. actives 2% (n = 130,000);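 active means signal ratio slope over the read window, or its plate-corrected B-score, at least 3 SD from the plate mean, either direction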;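 further: B-score of the F/F0 ratio slope over 7 to 12 s after thallium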
# p97 ATPase inh = inhibitors of human p97 ATPase, primary screen, biochemical. Transitional endoplasmic reticulum ATPase (Homo sapiens), P55072. recombinant p97 ATPase, Kinase-Glo ATP luminescence, 3 h. inhibition, % at 8 µM. actives 0.42% (n = 220,000). AID 1481, 2009; in the data active means inhibition above about 15%;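 further: 0% = DMSO vehicle and 100% = wells lacking enzyme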
# DTT redox prof = compounds producing H2O2 with reducing agent – biochemical, NIH compound library profiling, artefact control for MLSCN library redox annotation, primary screen; DTT-dependent redox cycling H2O2, phenol red/HRP absorbance; 100% = 100 µM peroxide control, 0% = buffer; activation, % at 10 µM; actives 0.03% (n = 200,000);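 active means activation of at least 50% relative to the plate's high and low controls in the primary single-dose screen; inactive means activation below 50%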;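 further: compound incubated with DTT at 0.8 mM final as the reducing agent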
# PKD1 kinase inh = inhibitors of human PKD1 kinase, biochemical, fluorescence polarization. Serine/threonine-protein kinase D1 (Homo sapiens), Q15139. PKD1 kinase fluorescence polarization assay. inhibition, % (test concentration not listed). actives 0.056% (n = 200,000). AID 797, 2007; in the data active means inhibition above about 50%
# Target sequence (Q15139 whole entry, looked up): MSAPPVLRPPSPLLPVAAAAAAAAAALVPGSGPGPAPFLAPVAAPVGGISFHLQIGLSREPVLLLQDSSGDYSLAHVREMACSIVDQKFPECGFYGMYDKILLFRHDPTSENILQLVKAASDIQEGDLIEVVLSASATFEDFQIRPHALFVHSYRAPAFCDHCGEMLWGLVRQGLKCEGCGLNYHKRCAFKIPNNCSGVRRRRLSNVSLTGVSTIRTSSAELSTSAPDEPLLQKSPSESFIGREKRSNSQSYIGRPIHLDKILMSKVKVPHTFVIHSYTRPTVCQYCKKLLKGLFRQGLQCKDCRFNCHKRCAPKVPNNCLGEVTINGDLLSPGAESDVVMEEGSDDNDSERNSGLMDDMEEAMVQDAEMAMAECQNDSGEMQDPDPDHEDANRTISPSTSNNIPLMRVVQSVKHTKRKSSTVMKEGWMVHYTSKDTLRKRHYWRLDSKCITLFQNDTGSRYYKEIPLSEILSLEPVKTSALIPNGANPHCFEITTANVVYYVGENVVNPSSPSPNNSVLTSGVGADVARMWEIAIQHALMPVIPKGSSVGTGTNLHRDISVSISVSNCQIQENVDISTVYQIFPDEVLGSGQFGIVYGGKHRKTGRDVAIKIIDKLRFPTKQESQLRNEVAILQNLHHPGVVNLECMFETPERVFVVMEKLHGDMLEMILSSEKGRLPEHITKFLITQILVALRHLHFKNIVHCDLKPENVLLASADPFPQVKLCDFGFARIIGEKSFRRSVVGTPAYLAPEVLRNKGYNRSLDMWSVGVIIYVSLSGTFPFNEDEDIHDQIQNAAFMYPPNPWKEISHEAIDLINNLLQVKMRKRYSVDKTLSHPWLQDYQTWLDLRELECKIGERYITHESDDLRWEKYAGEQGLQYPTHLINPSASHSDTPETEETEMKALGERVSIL
# KCC2 mod = KCC2 cotransporter modulators, thallium flux, primary screen, cell-based, HEK293 KCC2, FluoZin-2 fluorescence, MLSMR. B-score of Tl+ flux slope (higher = more flux/activation; lower = inhibition) at 10 µM. KCC2 cells, thallium flux FluoZin-2 fluorescence. actives 2.2% (n = 190,000). Solute carrier family 12 member 5 (Homo sapiens), Q9H2X9;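 active means thallium flux slope and its plate-corrected score both differing from the plate sample mean at a set confidence after two filtering rounds, in either direction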;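 further: slope of fluorescence scaled to starting intensity during 10 to 20 s after thallium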
# MDM2 E3 inh = MDM2-luciferase reporter signal enhancers, primary screen, MDM2 E3 ligase inhibitor project, cell-based, luminescence, 1536-well. signal enhancement, % at 5 µM. E3 ubiquitin-protein ligase Mdm2 (Homo sapiens), Q00987. AID 1230, 2008. actives 0.11% (n = 210,000). cell-based MDM2 ubiquitination luciferase reporter, 2 h; 0 = plate control, 100 = twice control, blank-subtracted;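 active means signal enhancement of 30% or more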;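 further: luminescence tracks abundance of the self-degrading MDM2-luciferase fusion protein; higher signal means inhibition of MDM2 E3 ligase activity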
#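 Assay system: stable mammalian line carrying autodegrading MDM2–luciferase fusion reporter; amount: 2000 cells seeded into each well; buffer or medium: DMEM; benchmarks: plate control and blank wells; signal: luciferase luminescence; timing: 2 h compound exposure at 37 °C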
# KCC2 secondary = KCC2 modulators in sodium-free buffer, confirmation, cell-based, HEK293 KCC2, thallium flux, secondary assay. shares compounds with KCC2 mod. FluoZin2 fluorescence; hits give high values. normalised thallium flux (F/F0 slope) at 10 µM. actives 15% (n = 3,700). AID 1713, 2009;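 active means thallium flux slope above the same plate's solvent-only control mean plus 3 SD; inconclusive means the two replicate wells disagree; inactive means no significant difference from solvent-only control wells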
# KCC2 bumet counter = thallium flux persisting under bumetanide in KCC2 cells, confirmation, counter-screen for KCC2 modulator project, cell-based, HEK293 KCC2, FluoZin2, secondary assay 3; actives 49% (n = 3,700); HEK293-KCC2 + bumetanide/ouabain; hits give high values; normalized thallium flux at 10 µM; shares compounds with KCC2 mod;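 active means thallium entry rate above the same plate's blocked-transporter control wells by more than 3 SD; inconclusive means the two repeat wells disagree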;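 further: raw slope of fluorescence over initial fluorescence between 10 and 20 s after thallium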
# KCC2 secondary2 = KCC2 modulators without ouabain present, confirmation, cell-based, HEK293 KCC2, thallium flux, FluoZin2, secondary assay 2. shares compounds with KCC2 mod. thallium flux FluoZin2 fluorescence; actives lie on both sides; F/F0 rise rate, 10–20 s post-thallium. normalized thallium flux at 10 µM. actives 23% (n = 3,700). AID 1715, 2009;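 active means thallium flux slope more than 3 SD above or below the plate's solvent-only control mean, mostly below; inconclusive means the two repeat wells disagreed; inactive means no significant shift from solvent-only controls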;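 further: raw slope with 0.1% DMSO as baseline and bumetanide as block control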
# HEK counter1 = thallium flux modulation in parental HEK cells, confirmation, counter-screen for KCC2 modulator project, cell-based, counterscreen 1 | shares compounds with KCC2 mod | actives 46% (n = 3,700) | HEK293 parental cells, thallium flux FluoZin2, ouabain; baseline-ratio fluorescence slope, 10–20 s after thallium | thallium flux rate (normalised fluorescence) at 10 µM;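 active means thallium flux rate significantly above the same plate's solvent-only control wells, beyond their mean plus 3 SD; inconclusive means the two replicate wells gave conflicting results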
# KCC2 ouabain = KCC2 inhibitors and activators, ouabain retest, confirmation, HEK-KCC2 cells. AID 1717, 2009. shares compounds with KCC2 mod. actives 48% (n = 3,700). HEK293-KCC2, thallium flux FluoZin2 fluorescence; bidirectional: low = inhibitor, high = activator. raw Tl+ flux slope (below DMSO = inhibition, above = activation) at 10 µM;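 active means thallium flux slope beyond 3 SD from same-plate DMSO control mean in most replicates, usually higher, sometimes lower; inconclusive means repeat tests gave conflicting results; inactive means no significant difference from controls in most replicates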;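 further: slope of initial-normalized fluorescence between seconds 10 and 20 after thallium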
# HEK counter2 = native HEK Tl+ uptake effects, second counter-screen – HEK cells, counterscreen 2, counter-screen for KCC2 modulator project, confirmation. HEK293 parental, thallium flux FluoZin-2 fluorescence slope. shares compounds with KCC2 mod. actives 33% (n = 3,700). thallium flux slope at 10 µM;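 active means thallium flux slope above the same plate's solvent-control mean plus 3 SD in both duplicate wells; inconclusive means duplicate wells that disagreed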;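 further: run without ouabain in cells lacking the KCC2 cotransporter; slope of fluorescence scaled to its starting value between 10 and 20 s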
# Starred values were filed as active, the others as inactive; ? = inconclusive; nt = no result given.
SMILES,ROMK primary,p97 ATPase inh,DTT redox prof,PKD1 kinase inh,KCC2 mod,MDM2 E3 inh,KCC2 secondary,KCC2 bumet counter,KCC2 secondary2,HEK counter1,KCC2 ouabain,HEK counter2
Cc1cc(C(=O)N2CCC(C)CC2)on1,nt,6,nt,nt,0.29,nt,nt,nt,nt,nt,nt,nt
COC1=C/C(=C/c2c(N)n3cc(C)sc3nc2=O)C=CC1=O,-2.7,6,0,19,-6.6*,-14,0.0038*,-0.0015*,0.017*,0.0028*,0.008*,0.006*
Clc1cccc(Cl)c1/C=N/Nc1c(Cl)cncc1Cl,nt,6,nt,nt,nt,-5,nt,nt,nt,nt,nt,nt
FC(F)(F)c1ccc(Cl)c(-n2c(-c3cc(C4CC4)[nH]n3)n[nH]c2=S)c1,nt,7,nt,nt,4.1*,-4,0.011,0.016*,0.035,?,?,0.012
COc1ccc(C2(CNC(=O)c3cccc([N+](=O)[O-])c3)CCOCC2)cc1OC,nt,2,0,3,0.52,-7,nt,nt,nt,nt,nt,nt
CCCn1nc(Oc2nc(NCC)nc(NC(C)C)n2)ccc1=O,nt,-4,2,-13,-4.4*,nt,0.009,0.0063,0.035,0.0074,0.022,0.01
CC(C)(C)NC(=O)C(c1cccs1)N(CC1CCCO1)C(=O)Cn1nnc(-c2cccs2)n1 (stereo not given),0.07,-3,2,-3,0.17,-64,nt,nt,nt,nt,nt,nt
Cc1csc(-c2cnn(-c3ccccc3)c2NC(=O)c2ccccc2)n1,1.1,6,1,-14,-0.4,-18,nt,nt,nt,nt,nt,nt
C=CCn1c(N)nc2ccccc21,nt,10,3,-15,0.093,-14,nt,nt,nt,nt,nt,nt
COCCNC(=S)N/N=C(\C)c1ccc(Cl)s1,nt,0,nt,nt,32*,nt,0.014*,0.06*,0.033,0.02*,0.039*,0.012*
